Shown are actives, neighbours in structure and some others; about 3.5% of the full set was active somewhere.
rCAG binder: binders of r(CAG) RNA repeats, primary screen, biochemical, fluorescence; r(CAG) RNA repeat, TO-PRO-1 dye displacement fluorescence; inhibition, % at 3 µM; actives 1.3% (n = 370,000); AID 651821, 2012;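 active means inhibition above the plate cutoff, the mean of all test compounds on that plate plus 3 SD, cut at about 35% in these data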;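 further: higher means more dye released from RNA so lower well fluorescence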
TCR-CD3 inh: inhibitors of human TCR-CD3 interaction, primary screen, biochemical, fluorescence, TAMRA-labeled TCR probe; actives 0.37% (n = 360,000); inhibition, % at 9.4 µM; T-cell receptor (TCR); in the data active means inhibition above about 19%;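 further: recombinant mutant TCR 2C K166C tagged with TAMRA read by polarization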
mABHD4 FP: ABHD4 inhibitors, primary screen, biochemical, fluorescence polarization, mouse | purified mABHD4, FP-Rh probe fluorescence polarization | inhibition, % at 8.92 µM | actives 0.54% (n = 370,000) | AID 720543, 2013;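 active means inhibition exceeding the mean over every tested compound plus 3 SD, cut at about 30% in these data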
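Assay system: Wild-type mouse ABHD4 protein | Medium: HEPES pH 7.0 buffer, 150 mM NaCl, 0.01% Pluronic F-127 | Incubation: Enzyme–compound pre-incubation 45 min, then probe 60 min, both 25 °C | Technique: Fluorescence polarization with parallel and perpendicular emission, 525/598 nm | Evaluation: % inhibition of FP-Rh probe binding versus controls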
HTRA1 inhibitor: HTRA1 serine protease inhibitors, primary screen, biochemical, fluorescence polarization, HTS. recombinant HTRA1, FP-rhodamine activity-based probe. AID 504803, 2011. actives 0.5% (n = 340,000). inhibition, % at 5.96 µM; in the data active means inhibition above about 36%
PRMT1 inh: PRMT1 methyltransferase inhibitors, primary screen, biochemical, fluorescence polarization; actives 1.3% (n = 370,000); Protein arginine N-methyltransferase 1 (Homo sapiens), Q99873; recombinant PRMT1, activity-based probe fluorescence polarization; inhibition, % at 2.79 µM; AID 652257, 2013;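 active means inhibition above about 21% made by adding two undisclosed values, limit read from the data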
Target sequence (Q99873 whole entry, looked up): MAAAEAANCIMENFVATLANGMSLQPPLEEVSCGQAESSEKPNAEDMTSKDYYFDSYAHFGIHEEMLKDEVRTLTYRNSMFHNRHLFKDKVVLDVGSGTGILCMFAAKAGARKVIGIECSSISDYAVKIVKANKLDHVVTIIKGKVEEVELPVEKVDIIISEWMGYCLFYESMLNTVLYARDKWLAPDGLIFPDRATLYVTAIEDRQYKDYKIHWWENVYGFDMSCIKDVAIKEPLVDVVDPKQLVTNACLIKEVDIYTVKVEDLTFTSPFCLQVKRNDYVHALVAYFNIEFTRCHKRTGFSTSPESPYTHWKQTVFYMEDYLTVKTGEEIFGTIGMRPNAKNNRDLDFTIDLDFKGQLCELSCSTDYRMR
SIAE primary: human SIAE inhibitors, primary screen, biochemical, fluorescence polarization, FP-Rh probe, 1536-well HTS; SIAE FP-Rh probe binding; AID 1053197, 2014; inhibition, % at 9.66 µM; actives 0.69% (n = 370,000);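 active means inhibition above a cutoff: mean of compounds within the control limits plus 3 SD of those, cut at about 17% in these data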
SIAE confirm: human SIAE inhibitors, retest, confirmation, biochemical, fluorescence polarization, FP-Rh probe, triplicate. shares compounds with SIAE primary. SIAE FP-Rh activity-based probe. inhibition, % at 9.66 µM. actives 13% (n = 2,300);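 active means mean inhibition of the replicates above the hit cutoff set in the primary screen, cut at about 17% in these data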;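 further: inhibitors lower polarization as more probe stays unbound to SIAE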
Hits are given with their value; 0 = inactive; - = no result given.

SMILES	rCAG binder	TCR-CD3 inh	mABHD4 FP	HTRA1 inhibitor	PRMT1 inh	SIAE primary	SIAE confirm
COc1ccc(NC(=O)CSc2nncn2C)cc1OC	0	0	0	0	0	32.6	0
Cn1nc([N+](=O)[O-])c(C(C#N)c2nc3ccccc3n2C)c(Cl)c1=O (stereo not drawn)	0	0	0	0	0	27.3	0
Cc1ccc(CN(C)C(=O)c2ccc(S(=O)(=O)N(C)c3ccccc3)cc2)o1	0	0	0	0	0	0	-
COc1cccc(OC[C@@H](O)CN2CCC(C(O)(c3ccccc3)c3ccccc3)CC2)c1	0	-	0	-	0	0	-
COCCCOc1cc(NCc2ccccc2)c2ncn(C(C)C)c2c1	0	0	0	0	0	0	-
CCOC(=O)[C@@]12CCCC3=C1N(CCC3)C(=O)[C@H]2CC(=O)NCc1cccc(C(F)(F)F)c1	0	-	0	-	0	0	-
O=C(CCC(=O)OCC(F)(F)C(F)F)Nc1ccc(Cl)cc1	0	0	0	0	0	18	0
CCN(CC)CCn1c2c(c(SCC(=O)Nc3ccccc3Cl)nc1=O)CCCC2	0	0	0	0	0	0	-
Cc1ccc(-n2c(SCC(=O)Nc3ccccc3-c3ccccc3)nnc2-c2cccs2)cc1	0	-	0	-	0	0	-
CN(C)CCP(=O)(c1ccccc1)c1ccccc1	0	0	0	0	0	0	-
COc1ccc2c(Cl)c(C(=O)N/N=C/c3c(C)[nH]c4ccccc34)sc2c1	0	0	0	0	0	23	0
COc1ccccc1NC(=O)c1ccc(-n2ccnc2)c([N+](=O)[O-])c1	0	0	0	0	0	24	0
COc1ccc(-n2c(COc3ccc(Cl)cc3)nnc2SCC(=O)Nc2ccc3c(c2)OCO3)cc1	0	-	0	-	0	0	-
Cc1cc(S(=O)(=O)Nc2ccc(C(=O)N3CCN(c4ccccc4O)CC3)cc2)ccc1F	0	0	0	0	0	0	-
COc1ccc(-n2c(SCC(=O)N3CCCC3)nnc2-c2ccncc2)cc1	0	-	0	-	0	0	-
Cc1ccc(S(=O)(=O)N2CCOCC2)cc1NC(=O)CSc1nc2ccccc2c(=O)n1Cc1ccccc1	0	0	0	0	0	0	-
CCOc1ccc(OCc2ccc(C(=O)O)o2)cc1	0	0	0	0	0	39	0
O=C(O)c1cn(-c2ccc(F)c(F)c2)c2c(F)c(F)c(F)c(F)c2c1=O	0	0	0	0	0	20	0
C#CCN(C)S(=O)(=O)c1ccc(N2CCCC2)cc1Br	0	-	0	-	0	0	-
Cc1c(/C=N/NC(=O)c2ccccc2O)c2ccccn2c1C(=O)c1ccc(F)cc1	0	0	0	0	0	37.0	0
Cc1cccc(Cc2cnc(N3C(=N)SC(C)C3=O)s2)c1 (stereo not drawn)	0	0	0	0	0	0	-
COc1cc(C(NC(C)=O)NC(C)=O)ccc1OCc1ccccc1	0	0	0	0	0	0	-
O=C(NCc1ccccn1)C(=O)NCC1OCCN1S(=O)(=O)c1ccc(F)cc1 (stereo not drawn)	0	0	0	0	0	19.4	0
COC(=O)[C@H](C(C)C)N1CCc2nnn(CC3CCCCC3)c2-c2ccccc2S1(=O)=O	0	-	0	-	0	0	-
Cn1c(=O)c2cc(S(=O)(=O)N3CCN(c4ccccc4Cl)CC3)ccc2n(C)c1=O	0	-	0	-	0	0	-
SMILES	rCAG binder	TCR-CD3 inh	mABHD4 FP	HTRA1 inhibitor	PRMT1 inh	SIAE primary	SIAE confirm
O=S(=O)(N[C@@H]1CCCC[C@H]1N1CCOCC1)c1ccc(Cl)cc1	-	-	0	-	0	0	-
CCOC(=O)COn1c(=O)c(-c2ccc(Br)cc2)[n+]([O-])c2ccccc21	0	0	0	0	0	17	0
CC(=O)c1cccc(NC(=S)NC2CCCCC2)c1	0	0	0	0	0	19	0
CC1CN(c2ccc(NC(=S)Nc3ccc(N4CC(C)OC(C)C4)cc3)cc2)CC(C)O1 (stereo not drawn)	0	0	0	0	0	20	0
C=CCNC(=O)c1onc(CSc2ccc(OC)cc2)c1C(=O)O	0	0	0	0	0	22	0
Cc1ccc(-c2cc(-c3ccco3)c3c(N)c(C(=O)NN)oc3n2)cc1	0	0	0	0	0	28	45
CCOC(=O)CN(C(=O)CSc1nnc2c(n1)[nH]c1ccccc12)c1ccccc1	0	0	0	0	0	23	0
O=C(COC(=O)C1CCCN1C(=O)c1cccs1)c1ccccc1 (stereo not drawn)	0	0	0	0	0	17	0
COc1ccc(C(=O)Nc2ccc(Nc3ccccc3)cc2)cc1[N+](=O)[O-]	0	0	0	0	0	19	0
CCCCCn1cc(CCC(=O)Nc2ccc(N(C)c3ccccn3)cc2)c2ccccc21	0	0	0	-	0	26	27
COc1ccc(S(=O)(=O)N2CCCC2)cc1C(=O)O	0	0	0	0	0	18.2	0
CC(C(=O)O)c1ccc2c(c1)[nH]c1ccc(Cl)cc12 (stereo not drawn)	0	0	0	0	0	0	-
CCCCc1ccc(C2C3=C(CC(C)(C)CC3=O)NC3=C2C(=O)c2ccccc23)cc1 (stereo not drawn)	0	0	0	0	0	19	0
Cc1nn(-c2ccccc2)c2c1C(c1ccncc1)C(C#N)=C(N)O2 (stereo not drawn)	0	0	0	0	0	0	-
COc1ccc(C(=O)NN=C2CCCC2)cc1	0	0	0	0	0	20	0
O=C1CC(c2ccc3c(c2)OCO3)N=C2N(Cc3ccc4c(c3)OCO4)C/C(=C/c3ccccc3)N12 (stereo not drawn)	-	-	0	-	0	0	-
O=C(NC1CC[C@@]23CCCN2C(=O)CCC[C@H]3C1)c1ccccc1 (stereo partly drawn)	-	-	0	-	0	0	-
C=CCn1c(CNC(=O)c2cccs2)nnc1SCC(=O)c1ccc(Br)cc1	0	0	0	0	0	28	0
COc1ccc(NC(=O)CN(C)S(=O)(=O)c2ccc3[nH]c(=O)oc3c2)cc1	0	0	0	0	0	0	-
O=C(OCc1cn(Cc2ccccc2)nn1)N1CCCC1	0	-	0	-	0	0	-
Cn1cc(/C=N\NC(=O)C2COc3ccccc3O2)c2ccccc21 (stereo not drawn)	0	0	0	-	0	20.0	0
O=C(CSc1nc(=O)n(CCCN2CCOCC2)c2c1CCC2)Nc1ccc([N+](=O)[O-])cc1	0	0	0	0	0	18	0
CC(C)N(C(=O)Cn1c(=O)oc2ccccc21)c1ccccc1	0	0	0	0	0	22	0
S=C(Nc1ccc(Cl)cc1)OC1CCC12CCC(c1ccccc1)CC2 (stereo not drawn)	0	-	0	-	0	0	-
Cc1ccc(C(=O)OCC(=O)NC2CCCCCC2)c(C)c1	0	0	0	0	0	122	0
CCN(CC)CCCn1c2c(c(SCC(=O)Nc3ccccc3Cl)nc1=O)CCC2	0	0	0	0	0	18	0

High-throughput results deposited in PubChem by The Scripps Research Institute Molecular Screening Center.
